Results as given in PubChem BioAssay AID652011 (Sanford-Burnham Center for Chemical Genomics, 2013).
Values joined by “and” are separate entries in the source; they are usually repeats but may differ in a detail not shown here. Equal entries are not always repeated. Active and inactive are the calls of the source.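 The calls were made as follows: active = IC50 of 10 µM or lower on HIF-2a in both cell lines, but not on HIF-1a; inactive = the rest, including compounds also potent on HIF-1a.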

Experiments:
Experiment in all cases: HIF reporter inhibition across pancreatic and renal lines – cell-based, luminescence, MIAPaCa-2, 786-0, panel, SAR follow-up (AID 652011)
[1] = test system: HIF1a; conditions: MIAPaCa-2/PANC HIF reporter, luciferase luminescence, desferoxamine, overnight
Method in brief: (§1)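 Probe or stimulus – desferoxamine stimulus · Times – overnight compound incubation at 37 °C, 10 min reagent · Doses – compounds from 10 mM and 0.3125 mM stocks, 1% DMSO final · Technique – luminescence, One-Glo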

[2] = target: Endothelial PAS domain-containing protein 1 (Homo sapiens) (UniProt Q99814); conditions: MIAPaCa-2/PANC HIF reporter, luciferase luminescence, desferoxamine, overnight; HIF2a PANC cells; mean of runs
Method in brief: as §1

[3] = test system: HIF2a PANC; conditions: MIAPaCa-2/PANC HIF reporter, luciferase luminescence, desferoxamine, overnight
Method in brief: as §1

[4] = run 1, individual run IC50, panel line
[5] = run 2, individual run IC50, panel line

Sequence of Endothelial PAS domain-containing protein 1 (Homo sapiens) (Q99814 whole entry, looked up, the tested form may be a part): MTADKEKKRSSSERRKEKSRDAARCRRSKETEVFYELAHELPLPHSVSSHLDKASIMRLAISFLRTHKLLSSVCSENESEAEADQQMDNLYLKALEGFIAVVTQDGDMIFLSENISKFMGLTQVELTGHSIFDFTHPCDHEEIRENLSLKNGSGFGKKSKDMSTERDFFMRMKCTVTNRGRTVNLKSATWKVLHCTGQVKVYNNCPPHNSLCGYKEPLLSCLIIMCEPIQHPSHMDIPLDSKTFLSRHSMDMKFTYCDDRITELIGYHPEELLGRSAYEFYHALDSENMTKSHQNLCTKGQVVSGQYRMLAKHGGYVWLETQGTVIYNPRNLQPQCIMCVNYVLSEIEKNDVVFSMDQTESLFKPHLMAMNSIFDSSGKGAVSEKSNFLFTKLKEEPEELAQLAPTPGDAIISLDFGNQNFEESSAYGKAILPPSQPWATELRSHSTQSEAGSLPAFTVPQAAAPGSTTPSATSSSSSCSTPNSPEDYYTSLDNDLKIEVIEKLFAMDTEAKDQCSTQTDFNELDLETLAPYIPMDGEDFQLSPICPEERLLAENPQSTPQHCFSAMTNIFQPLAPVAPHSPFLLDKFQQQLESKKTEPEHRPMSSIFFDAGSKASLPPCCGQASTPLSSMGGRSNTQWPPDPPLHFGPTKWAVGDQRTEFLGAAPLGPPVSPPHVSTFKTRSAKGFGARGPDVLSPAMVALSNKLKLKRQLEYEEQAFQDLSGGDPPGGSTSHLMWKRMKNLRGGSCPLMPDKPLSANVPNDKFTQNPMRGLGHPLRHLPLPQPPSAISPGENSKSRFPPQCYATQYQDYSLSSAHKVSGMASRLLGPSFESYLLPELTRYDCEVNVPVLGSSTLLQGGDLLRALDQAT

Row | IC50 [1, 4] | IC50 [1, 5] | IC50 [2] | IC50 [3, 4] | IC50 [3, 5] | SMILES
1 | > 99 µM | > 99 µM | inactive | > 99 µM | < 0.19 µM | CCCCc1ccc(-c2noc(CCC(=O)NC3CC3)n2)cc1
2 | > 99 µM | > 99 µM | > 99 µM (inactive) | > 99 µM | > 99 µM | CCc1ccc(-c2noc(CCC(=O)NC(C)CC)n2)cc1 (centres undefined)
3 | > 99 µM | > 99 µM | > 99 µM (inactive) | > 99 µM | > 99 µM | CNC(=O)CCc1nc(-c2ccc(F)cc2)no1
4 | > 99 µM | > 99 µM | > 99 µM (inactive) | > 99 µM | > 99 µM | CCN(CC)C(=O)CCc1nc(-c2ccc(C(C)(C)C)cc2)no1
5 | > 99 µM | > 99 µM | > 99 µM (inactive) | > 99 µM | > 99 µM | CC(C)(C)NC(=O)CCc1nc(-c2ccccc2)no1
6 | > 99 µM | > 99 µM | > 99 µM (inactive) | > 99 µM | > 99 µM | CCC(C)NC(=O)CCc1nc(-c2ccccc2)no1 (centres undefined)
7 | > 99 µM | > 99 µM | < 0.19 µM | < 0.19 µM | < 0.19 µM | CC(C)CNC(=O)CCc1nc(-c2ccc(C(C)(C)C)cc2)no1
8 | > 99 µM | > 99 µM | > 99 µM (inactive) | > 99 µM | > 99 µM | CCNC(=O)CCc1nc(-c2cccc(C)c2)no1
9 | > 99 µM | > 99 µM | inactive | < 0.19 µM | > 99 µM | CNC(=O)CCc1nc(-c2ccc(C(C)(C)C)cc2)no1
10 | > 99 µM | > 99 µM | > 99 µM (inactive) | > 99 µM | > 99 µM | CC(C)(C)c1ccc(-c2noc(CCC(=O)N3CCOCC3)n2)cc1
11 | > 99 µM | > 99 µM | < 0.19 µM | < 0.19 µM | < 0.19 µM | CNC(=O)CCc1nc(-c2ccc(C(C)C)cc2)no1
12 | > 99 µM | > 99 µM | > 99 µM (inactive) | > 99 µM | > 99 µM | CCc1ccc(-c2noc(CCC(=O)NC(C)(C)C)n2)cc1
13 | > 99 µM | > 99 µM | < 0.19 µM | < 0.19 µM | < 0.19 µM | CCCCc1ccc(-c2noc(CCC(=O)NC(C)(C)C)n2)cc1
14 | > 99 µM | > 99 µM | < 0.19 µM | < 10 µM | < 0.19 µM | CC(C)NC(=O)CCc1nc(-c2ccc(C(C)(C)C)cc2)no1
15 | > 99 µM | > 99 µM | > 99 µM (inactive) | > 99 µM | > 99 µM | CNC(=O)CCc1nc(-c2ccccc2)no1
16 | > 99 µM | > 99 µM | – | > 99 µM and < 10 µM | < 0.19 µM | CCNC(=O)CCc1nc(-c2ccc(C(C)(C)C)cc2)no1
17 | > 99 µM | > 99 µM | 0.573 µM | < 0.19 µM | 0.573 µM | CC(C)(C)NC(=O)CCc1nc(-c2ccc(C(C)(C)C)cc2)no1
18 | > 99 µM | > 99 µM | > 99 µM (inactive) | > 99 µM | > 99 µM | CCNC(=O)CCc1nc(-c2ccccc2C)no1
19 | > 99 µM | > 99 µM | > 99 µM (inactive) | > 99 µM | > 99 µM | CC(C)c1ccc(-c2noc(CCC(=O)NC(C)(C)C)n2)cc1
20 | > 99 µM | > 99 µM | > 99 µM (inactive) | > 99 µM | > 99 µM | CCNC(=O)CCc1nc(-c2ccc(CC)cc2)no1
21 | > 99 µM | > 99 µM | inactive | > 99 µM | 38.2 µM | CC(C)(C)c1ccc(-c2noc(CCC(=O)N3CCCCC3)n2)cc1
22 | > 99 µM | > 99 µM | < 0.19 µM | < 0.19 µM | < 0.19 µM | CC(C)(C)c1ccc(-c2noc(CCC(N)=O)n2)cc1
23 | > 99 µM | > 99 µM | < 0.19 µM | < 0.19 µM | < 0.19 µM | CCCCc1ccc(-c2noc(CCC(=O)NCC)n2)cc1
24 | > 99 µM | > 99 µM | inactive | > 99 µM | < 0.19 µM | CCCNC(=O)CCc1nc(-c2ccc(C(C)(C)C)cc2)no1
25 | > 99 µM | > 99 µM | > 99 µM (inactive) | > 99 µM | > 99 µM | CCC(C)NC(=O)CCc1nc(-c2ccc(C(C)C)cc2)no1 (centres undefined)
